Reference: ChEMBL document CHEMBL5338802, “To Fold or Not to Fold: Diastereomeric Optimization of an α-Helical Antimicrobial Peptide” (J Med Chem, 2023)
In brackets after ≈: the same amount, converted by molar mass. Activity calls are given as the source filed them. No cut-off for these calls is given here. Non-standard residues stand in square brackets, D forms with d. Residues, ends and D or L forms follow the SMILES beside them.

How the values were obtained:
[1] = test system: Klebsiella pneumoniae; assay: Antimicrobial activity against Klebsiella pneumoniae NCTC418 assessed as microbial growth inhibition incubated for 16 to 20 hrs by broth microdilution method; assay type: functional; conditions: time 16-20 hrs
How it was run: (§1)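 Broth microdilution in Mueller–Hinton broth pH 7.4. Overnight LB colony culture diluted to OD600 0.022; roughly 5 × 10^5 CFU final inoculum. Static incubation at 37 °C for 16–20 h, then MTT added at room temperature. MIC is the lowest concentration with no visible growth, read by eye. Two independent duplicates.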

[2] = test system: Staphylococcus aureus; assay: Antimicrobial activity against methicillin-resistant Staphylococcus aureus COL assessed as microbial growth inhibition incubated for 16 to 20 hrs by MTT assay; assay type: functional; conditions: time 16-20 hrs; how it was run: as §1
[3] = test system: Erythrocyte; assay: Hemolytic activity in human RBC incubated for 4 hrs by visual analysis; assay type: toxicity, cell-based
[4] = test system: HEK293; assay: Cytotoxicity against HEK293 cells assessed as reduction in cell viability at 0 to 200 uM incubated for 24 hrs by Alamar blue assay; assay type: toxicity, cell-based; conditions: human, hek293, 24 h, dose 0-200 µM
How it was run: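 HEK293 cells were kept in DMEM with 10% FBS and penicillin/streptomycin, seeded at 4000 cells/well the day before, then exposed to peptide at 0–200 μM for 24 h at 37 °C, 5% CO2. Viability was read with 10% AlamarBlue for 3–5 h (ex 560/em 590 nm), normalized to untreated cells.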

[5] = test system: Pseudomonas aeruginosa; assay: Antimicrobial activity against Pseudomonas aeruginosa PAO1 assessed as bacterial killing at 8 ug/ml measured after 1 hr by time-kill assay; assay type: functional, organism-based; conditions: dose 8.0 µg/ml
How it was run: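 P. aeruginosa PAO1 from an overnight LB culture was diluted to 2 × 10^6 CFU/mL in MH, pH 7.4, then mixed 1:1 with peptide in MH and incubated at 37 °C with shaking at 180 rpm. Survivors were counted by plating 10-fold dilutions on LB agar at 0–6 h (37 °C, 10 h). Done in triplicate.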

[6] = test system: Burkholderia cenocepacia; assay: Antimicrobial activity against multidrug-resistant Burkholderia cenocepacia assessed as microbial growth inhibition incubated for 16 to 20 hrs by broth microdilution method; assay type: functional; conditions: time 16-20 hrs
How it was run: as §1, with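 “7.4. Peptides serially diluted 1/2 from 2 mg/mL water stocks over 0.5–64 μg/mL.” for “7.4.”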

[7] = test system: Acinetobacter baumannii; assay: Antimicrobial growth against Acinetobacter baumannii ATCC 19606 assessed as microbial growth inhibition incubated for 16 to 20 hrs by broth microdilution method; assay type: functional; conditions: time 16-20 hrs
How it was run: (§2)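 Broth microdilution in MH broth, pH 7.4. An overnight LB colony culture (37 °C, 180 rpm) was diluted to OD600 0.022, giving about 5 × 10^5 CFU per well. MTT was then added, and MIC was read by eye as the lowest concentration without visible growth. Two independent duplicates were run.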

[8] = test system: Pseudomonas aeruginosa; assay: Antimicrobial activity against Pseudomonas aeruginosa PAO1 assessed as microbial growth inhibition incubated for 16 to 20 hrs by broth microdilution method; assay type: functional; conditions: time 16-20 hrs; how it was run: as §2
[9] = test system: Escherichia coli; assay: Antimicrobial activity against Escherichia coli W3110 assessed as microbial growth inhibition incubated for 16 to 20 hrs by broth microdilution method; assay type: functional; conditions: time 16-20 hrs; how it was run: as §2
[10] = test system: Cell membrane; assay: Induction of membrane disruption in bacterial membrane mimic EYPG vesicles assessed as carboxyfluorescein leakage at 10 ug/ml measured after 240 secs by fluorescence based assay; assay type: subcellular; conditions: dose 10.0 µg/ml, time 240.0 sec
[11] = Induction of membrane disruption in eukaryotic inner membrane mimic EYPC vesicles assessed as carboxyfluorescein leakage at 10 ug/ml measured after 240 secs by fluorescence based assay; assay type: cell membranes; conditions: dose 10.0 µg/ml, time 240.0 sec
[12] = Proteolytic stability in human serum assessed as drug degradation at 200 uM incubated for 10 mins by RP-HPLC analysis; assay type: ADME, cell-free

Row | Compound | MIC [1] [µg/mL] | MIC [2] [µg/mL] | MHC [3] [µg/mL] | MIC [6] [µg/mL] | MIC [8] [µg/mL] | other results
1 | CC[C@H](C)[C@H](NC(=O)[C@@H](NC(=O)[C@@H](NC(=O)[C@@H](CCCCN)NC(=O)[C@@H](NC(=O)[C@@H](NC(=O)[C@@H](CCCCN)NC(=O)[C@@H](NC(=O)[C@@H](NC(=O)[C@@H](CCCCN)NC(=O)[C@H](N)CCCCN)[C@@H](C)CC)[C@@H](C)CC)[C@@H](C)CC)[C@@H](C)CC)[C@@H](C)CC)[C@@H](C)CC)C(N)=O (H-[dK][dK]II[dK]II[dK]III-NH2) | > 64 | > 64 | 125 | – | – | –
2 | CC(C)C[C@H](NC(=O)[C@H](CC(C)C)NC(=O)[C@H](CC(C)C)NC(=O)[C@H](CCCCN)NC(=O)[C@H](CC(C)C)NC(=O)[C@H](CC(C)C)NC(=O)[C@H](CCCCN)NC(=O)[C@H](CC(C)C)NC(=O)[C@H](CC(C)C)NC(=O)[C@H](CCCCN)NC(=O)[C@@H](N)CCCCN)C(N)=O | – | – | 125 | – | – | Activity [4]: Non-Toxic
3 | CC(C)C[C@H](NC(=O)[C@H](CCCCN)NC(=O)[C@H](N)CCCCN)C(=O)N[C@@H](CC(C)C)C(=O)N[C@@H](CCCCN)C(=O)N[C@@H](CC(C)C)C(=O)N[C@@H](CC(C)C)C(=O)N[C@@H](CCCCN)C(=O)N[C@@H](CC(C)C)C(=O)N[C@@H](CC(C)C)C(=O)N[C@H](CC(C)C)C(N)=O | – | – | 62.5 | – | – | Activity [5]: Active
4 | CC(C)C[C@H](NC(=O)[C@H](CC(C)C)NC(=O)[C@H](CCCCN)NC(=O)[C@H](CC(C)C)NC(=O)[C@H](CC(C)C)NC(=O)[C@@H](CCCCN)NC(=O)[C@H](N)CCCCN)C(=O)N[C@@H](CCCCN)C(=O)N[C@@H](CC(C)C)C(=O)N[C@@H](CC(C)C)C(=O)N[C@H](CC(C)C)C(N)=O | – | – | 125 | > 64 | – | Activity [5]: Active
5 | CC(C)C[C@H](NC(=O)[C@H](CC(C)C)NC(=O)[C@H](CC(C)C)NC(=O)[C@H](CCCCN)NC(=O)[C@@H](CC(C)C)NC(=O)[C@H](CC(C)C)NC(=O)[C@H](CCCCN)NC(=O)[C@@H](CC(C)C)NC(=O)[C@@H](CC(C)C)NC(=O)[C@@H](CCCCN)NC(=O)[C@@H](N)CCCCN)C(N)=O | – | – | 62.5 | > 64 | – | –
6 | H-KKLLKLLKLLLKKLLKLLKLLL-NH2 | > 64 | > 64 | < 15.6 | – | > 64 | MIC [7]: > 64 µg/mL; MIC [9]: > 64 µg/mL
7 | H-RRLLRLLRLLL-NH2 | – | – | 15.6 | – | 8 | Activity [10]: 30%; Activity [11]: 99%
8 | H-KKIIKIIKIII-NH2 | > 64 | > 64 | 62.5 | – | > 64 | –
9 | CC(C)C[C@H](NC(=O)[C@H](CC(C)C)NC(=O)[C@H](CC(C)C)NC(=O)[C@@H](CCCNC(=N)N)NC(=O)[C@H](CC(C)C)NC(=O)[C@H](CC(C)C)NC(=O)[C@@H](CCCNC(=N)N)NC(=O)[C@H](CC(C)C)NC(=O)[C@H](CC(C)C)NC(=O)[C@@H](CCCNC(=N)N)NC(=O)[C@H](N)CCCNC(=N)N)C(N)=O (H-[dR][dR]LL[dR]LL[dR]LLL-NH2) | – | 2 (≈ 1.39 µM) | 125 | – | – | –
10 | CC(C)C[C@H](NC(=O)[C@H](CC(C)C)NC(=O)[C@H](CC(C)C)NC(=O)[C@H](CCCCN)NC(=O)[C@H](CC(C)C)NC(=O)[C@H](CC(C)C)NC(=O)[C@H](CCCCN)NC(=O)[C@@H](CC(C)C)NC(=O)[C@@H](CC(C)C)NC(=O)[C@@H](CCCCN)NC(=O)[C@@H](N)CCCCN)C(N)=O | – | – | < 15.6 | > 64 | – | –
11 | CC(C)C[C@H](NC(=O)[C@H](CC(C)C)NC(=O)[C@H](CC(C)C)NC(=O)[C@H](CCCCN)NC(=O)[C@H](CC(C)C)NC(=O)[C@H](CC(C)C)NC(=O)[C@H](CCCCN)NC(=O)[C@@H](CC(C)C)NC(=O)[C@H](CC(C)C)NC(=O)[C@@H](CCCCN)NC(=O)[C@@H](N)CCCCN)C(N)=O | – | – | < 15.6 | > 64 | – | –
12 | CC(C)C[C@@H](NC(=O)[C@@H](CC(C)C)NC(=O)[C@@H](CC(C)C)NC(=O)[C@H](CCCCN)NC(=O)[C@@H](CC(C)C)NC(=O)[C@@H](CC(C)C)NC(=O)[C@H](CCCCN)NC(=O)[C@@H](CC(C)C)NC(=O)[C@@H](CC(C)C)NC(=O)[C@H](CCCCN)NC(=O)[C@@H](N)CCCCN)C(N)=O | – | – | 250 | – | – | Stability [12]: Unstable
13 | CC[C@H](C)[C@H](NC(=O)[C@@H](NC(=O)[C@@H](NC(=O)[C@@H](CCCNC(=N)N)NC(=O)[C@@H](NC(=O)[C@@H](NC(=O)[C@@H](CCCNC(=N)N)NC(=O)[C@@H](NC(=O)[C@@H](NC(=O)[C@@H](CCCNC(=N)N)NC(=O)[C@H](N)CCCNC(=N)N)[C@@H](C)CC)[C@@H](C)CC)[C@@H](C)CC)[C@@H](C)CC)[C@@H](C)CC)[C@@H](C)CC)C(N)=O (H-[dR][dR]II[dR]II[dR]III-NH2) | 32 (≈ 22.3 µM) | 8 (≈ 5.58 µM) | 250 | – | 4 (≈ 2.79 µM) | MIC [7]: 8 µg/mL (≈ 5.58 µM); MIC [9]: 8 µg/mL (≈ 5.58 µM); Activity [10]: 98%; Activity [11]: 8%
14 | H-RRIIRIIRIII-NH2 | 16 | 16 | 62.5 | – | 64 | MIC [7]: 8 µg/mL; MIC [9]: 16 µg/mL; Activity [10]: 99%; Activity [11]: 39%
15 | CC(C)C[C@H](NC(=O)[C@H](CC(C)C)NC(=O)[C@H](CC(C)C)NC(=O)[C@H](CCCCN)NC(=O)[C@H](CC(C)C)NC(=O)[C@H](CC(C)C)NC(=O)[C@H](CCCCN)NC(=O)[C@H](CC(C)C)NC(=O)[C@H](CC(C)C)NC(=O)[C@@H](CCCCN)NC(=O)[C@H](N)CCCCN)C(N)=O | – | – | < 15.6 | > 64 | – | –
16 | CC(C)C[C@H](NC(=O)[C@H](CC(C)C)NC(=O)[C@H](CC(C)C)NC(=O)[C@@H](CCCCN)NC(=O)[C@H](CC(C)C)NC(=O)[C@H](CC(C)C)NC(=O)[C@@H](CCCCN)NC(=O)[C@H](CC(C)C)NC(=O)[C@H](CC(C)C)NC(=O)[C@@H](CCCCN)NC(=O)[C@@H](CCCCN)NC(=O)[C@H](CC(C)C)NC(=O)[C@H](CC(C)C)NC(=O)[C@H](CC(C)C)NC(=O)[C@@H](CCCCN)NC(=O)[C@H](CC(C)C)NC(=O)[C@H](CC(C)C)NC(=O)[C@@H](CCCCN)NC(=O)[C@H](CC(C)C)NC(=O)[C@H](CC(C)C)NC(=O)[C@@H](CCCCN)NC(=O)[C@H](N)CCCCN)C(N)=O (H-[dK][dK]LL[dK]LL[dK]LLL[dK][dK]LL[dK]LL[dK]LLL-NH2) | > 64 | > 64 | < 15.6 | – | > 64 | MIC [7]: > 64 µg/mL
17 | CC(C)C[C@H](NC(=O)[C@H](CC(C)C)NC(=O)[C@H](CC(C)C)NC(=O)[C@H](CCCCN)NC(=O)[C@H](CC(C)C)NC(=O)[C@H](CC(C)C)NC(=O)[C@H](CCCCN)NC(=O)[C@H](CC(C)C)NC(=O)[C@H](CC(C)C)NC(=O)[C@@H](CCCCN)NC(=O)[C@@H](N)CCCCN)C(N)=O | – | – | < 15.6 | > 64 | – | –
